# Reference: ChEMBL document CHEMBL4842326, “Design, synthesis and biological evaluation of 3, 4-disubstituted-imidazolidine-2, 5-dione derivatives as HDAC6 selective inhibitors” (Eur J Med Chem, 2021)
# Columns and labels:
# [1] = biological target: T1, Protein deacetylase HDAC6 (Homo sapiens, UniProt Q9UBN7); test: Inhibition of HDAC6 (unknown origin) using Ac-LeuGlyLy-s(Ac)-AMC as substrate preincubated for 10 mins followed by substrate addition and further incubated for 2 hrs by fluorescence microtiter plate reader assay
# T1 sequence (Q9UBN7 whole entry): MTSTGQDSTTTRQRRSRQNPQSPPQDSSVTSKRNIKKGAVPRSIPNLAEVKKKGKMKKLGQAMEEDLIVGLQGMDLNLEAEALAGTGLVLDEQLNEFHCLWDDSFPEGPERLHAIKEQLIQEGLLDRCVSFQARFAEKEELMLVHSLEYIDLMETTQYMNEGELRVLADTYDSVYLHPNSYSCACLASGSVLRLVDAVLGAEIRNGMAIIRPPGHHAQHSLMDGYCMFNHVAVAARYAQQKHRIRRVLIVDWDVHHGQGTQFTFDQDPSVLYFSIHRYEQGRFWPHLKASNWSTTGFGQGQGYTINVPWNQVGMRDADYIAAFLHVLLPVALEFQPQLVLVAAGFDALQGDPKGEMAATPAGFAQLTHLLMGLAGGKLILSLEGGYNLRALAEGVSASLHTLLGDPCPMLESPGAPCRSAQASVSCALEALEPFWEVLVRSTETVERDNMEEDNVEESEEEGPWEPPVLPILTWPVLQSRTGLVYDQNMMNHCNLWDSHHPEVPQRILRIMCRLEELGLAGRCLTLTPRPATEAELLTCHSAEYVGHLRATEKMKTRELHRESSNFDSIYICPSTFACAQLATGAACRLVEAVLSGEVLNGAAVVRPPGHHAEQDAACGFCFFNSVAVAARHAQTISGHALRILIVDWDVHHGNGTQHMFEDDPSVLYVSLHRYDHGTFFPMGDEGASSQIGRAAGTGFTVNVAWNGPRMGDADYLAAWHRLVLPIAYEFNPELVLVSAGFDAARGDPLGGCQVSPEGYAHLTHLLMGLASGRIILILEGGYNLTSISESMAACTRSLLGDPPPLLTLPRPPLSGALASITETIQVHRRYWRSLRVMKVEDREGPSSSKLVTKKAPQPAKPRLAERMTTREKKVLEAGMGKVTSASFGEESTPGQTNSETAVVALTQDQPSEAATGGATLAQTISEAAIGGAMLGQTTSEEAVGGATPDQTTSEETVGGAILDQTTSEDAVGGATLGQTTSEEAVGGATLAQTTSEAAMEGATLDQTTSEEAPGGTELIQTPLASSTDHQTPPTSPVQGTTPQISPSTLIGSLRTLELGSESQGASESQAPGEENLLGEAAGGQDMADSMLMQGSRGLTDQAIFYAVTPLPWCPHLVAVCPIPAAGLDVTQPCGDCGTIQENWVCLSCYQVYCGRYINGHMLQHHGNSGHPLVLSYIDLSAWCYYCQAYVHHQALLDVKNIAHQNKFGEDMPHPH
# [2] = biological target: T2, Histone deacetylase 1 (Homo sapiens, UniProt Q13547); test: Inhibition of HDAC1 (unknown origin) using Ac-LeuGlyLys(Ac)-AMC as substrate preincubated for 10 mins followed by substrate addition and further incubated for incubated for 1 hrs by fluorescence microtiter plate reader assay
# T2 sequence (Q13547 whole entry): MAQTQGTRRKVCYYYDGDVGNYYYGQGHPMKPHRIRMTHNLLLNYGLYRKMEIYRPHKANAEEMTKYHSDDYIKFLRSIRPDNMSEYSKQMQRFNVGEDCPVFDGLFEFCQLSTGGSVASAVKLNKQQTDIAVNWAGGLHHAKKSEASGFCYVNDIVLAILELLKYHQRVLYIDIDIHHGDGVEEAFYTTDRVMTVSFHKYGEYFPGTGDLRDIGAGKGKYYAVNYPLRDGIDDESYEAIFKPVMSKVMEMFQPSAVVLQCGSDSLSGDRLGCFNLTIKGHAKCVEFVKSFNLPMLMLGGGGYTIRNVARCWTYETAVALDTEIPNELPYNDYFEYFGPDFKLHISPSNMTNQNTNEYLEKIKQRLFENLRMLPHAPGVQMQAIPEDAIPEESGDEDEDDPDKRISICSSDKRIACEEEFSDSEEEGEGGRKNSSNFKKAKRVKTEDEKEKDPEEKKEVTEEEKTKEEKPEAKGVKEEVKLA
# [3] = biological target: T3, Histone deacetylase 2 (Homo sapiens, UniProt Q92769)
# T3 sequence (Q92769 whole entry): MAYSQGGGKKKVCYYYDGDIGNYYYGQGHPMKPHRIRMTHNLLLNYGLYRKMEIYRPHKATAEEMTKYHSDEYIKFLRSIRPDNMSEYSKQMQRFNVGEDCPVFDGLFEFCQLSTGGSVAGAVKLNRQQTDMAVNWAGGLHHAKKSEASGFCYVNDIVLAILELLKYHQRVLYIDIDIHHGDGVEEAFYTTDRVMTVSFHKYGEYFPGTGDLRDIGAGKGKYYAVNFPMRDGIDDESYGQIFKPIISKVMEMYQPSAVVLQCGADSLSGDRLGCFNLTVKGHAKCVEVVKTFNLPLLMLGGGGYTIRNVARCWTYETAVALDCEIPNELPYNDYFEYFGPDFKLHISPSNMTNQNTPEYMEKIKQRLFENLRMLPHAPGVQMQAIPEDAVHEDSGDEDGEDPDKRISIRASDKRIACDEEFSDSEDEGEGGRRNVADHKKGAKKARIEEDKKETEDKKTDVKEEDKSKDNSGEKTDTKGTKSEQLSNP
# [4] = biological target: T4, Histone deacetylase 8 (Homo sapiens, UniProt Q9BY41); test: Inhibition of HDAC8 (unknown origin) using Ac-LeuGlyLys(tfa)-AMC as substrate preincubated for 10 mins followed by substrate addition and further incubated for incubated for 1 hrs by fluorescence microtiter plate reader assay
# T4 sequence (Q9BY41 whole entry): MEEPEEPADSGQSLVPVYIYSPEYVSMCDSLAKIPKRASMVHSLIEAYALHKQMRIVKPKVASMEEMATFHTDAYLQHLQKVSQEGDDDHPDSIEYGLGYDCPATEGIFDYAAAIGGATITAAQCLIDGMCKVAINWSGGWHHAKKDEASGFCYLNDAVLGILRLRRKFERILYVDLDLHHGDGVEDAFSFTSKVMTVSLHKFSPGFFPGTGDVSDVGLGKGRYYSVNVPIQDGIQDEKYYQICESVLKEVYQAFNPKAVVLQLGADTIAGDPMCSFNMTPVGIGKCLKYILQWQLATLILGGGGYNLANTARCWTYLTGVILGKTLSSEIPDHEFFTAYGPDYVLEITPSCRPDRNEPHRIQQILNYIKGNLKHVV
# [5] = biological target: T2, Histone deacetylase 1; test: Inhibition of HDAC1 (unknown origin)
# [6] = biological target: T3, Histone deacetylase 2; test: Inhibition of HDAC2 (unknown origin)
# [7] = biological target: Histone deacetylase 3 (Homo sapiens, UniProt O15379); test: Inhibition of HDAC3 (unknown origin)
# Sequence of Histone deacetylase 3 (O15379 whole entry): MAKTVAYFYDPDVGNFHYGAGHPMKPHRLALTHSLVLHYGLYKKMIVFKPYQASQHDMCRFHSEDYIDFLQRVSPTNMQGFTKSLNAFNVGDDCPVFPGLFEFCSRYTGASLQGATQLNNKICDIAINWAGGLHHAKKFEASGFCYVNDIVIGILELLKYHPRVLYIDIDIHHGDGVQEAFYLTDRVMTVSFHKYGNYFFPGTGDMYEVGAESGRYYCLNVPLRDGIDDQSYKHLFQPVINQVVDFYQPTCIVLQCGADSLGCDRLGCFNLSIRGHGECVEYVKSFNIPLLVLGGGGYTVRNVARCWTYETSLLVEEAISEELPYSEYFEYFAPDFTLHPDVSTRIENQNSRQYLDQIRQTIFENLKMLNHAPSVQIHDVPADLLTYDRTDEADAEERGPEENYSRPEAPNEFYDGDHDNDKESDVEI
# [8] = biological target: T4, Histone deacetylase 8; test: Inhibition of HDAC8 (unknown origin)
# [9] = species: Homo sapiens; test: Selectivity ratio of IC50 for HDAC1 (unknown origin) to IC50 for HDAC6 (unknown origin)
# [10] = species: Homo sapiens; test: Selectivity ratio of IC50 for HDAC2 (unknown origin) to IC50 for HDAC6 (unknown origin)
# [11] = species: Homo sapiens; test: Selectivity ratio of IC50 for HDAC8 (unknown origin) to IC50 for HDAC6 (unknown origin)
# [12] = test system: KG-1; test: Antiproliferative activity against human KG-1 cells assessed as inhibition of cell proliferation after 48 hrs by MTT assay; type: functional, cell-based; details: KG-1, 48 h
# Procedure, shortened: (§1)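 Leukemia/myeloma lines grown in RPMI1640 with 10% FBS at 37 °C, 5% CO2; seeded at 3500–4000 cells/well, cultured overnight, then exposed to serial dilutions for 48 h.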
# [13] = test system: HEL; test: Antiproliferative activity against human HEL cells assessed as inhibition of cell proliferation after 48 hrs by MTT assay; type: functional, cell-based; procedure, shortened: as §1
# [14] = test system: Jurkat; test: Antiproliferative activity against human Jurkat cells assessed as inhibition of cell proliferation after 48 hrs by MTT assay; type: functional, cell-based; procedure, shortened: as §1
# [15] = test system: HL-60; test: Antiproliferative activity against human HL-60 cells assessed as inhibition of cell proliferation after 48 hrs by MTT assay; type: functional, cell-based; details: HL-60, 48 h; procedure, shortened: as §1
# [16] = test system: NCI-H929; test: Antiproliferative activity against human NCI-H929 cells assessed as inhibition of cell proliferation after 48 hrs by MTT assay; type: functional, cell-based; details: NCI-H929, 48 h; procedure, shortened: as §1
# [17] = test system: HL-60; test: Induction of apoptosis in human HL-60 cells assessed as viable cells at 3 uM after 48 hrs by Annexin V-FITC/propidium iodide staining based flow cytometric analysis (reference value: 93.4%); type: functional; details: read-out: Activity
# Procedure, shortened: (§2)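 HL-60 cells (1 × 10^6/well) exposed 48 h to compound dilutions, collected, PBS-washed, resuspended in Annexin V-FITC binding buffer, stained with propidium iodide and Annexin V-FITC for 15 min, then analysed by flow cytometry.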
# [18] = test system: HL-60; test: Induction of apoptosis in human HL-60 cells assessed as early apoptotic cells at 3 uM after 48 hrs by Annexin V-FITC/propidium iodide staining based flow cytometric analysis (reference value: […]%); type: functional
# [19] = test system: HL-60; test: Induction of apoptosis in human HL-60 cells assessed as late apoptotic cells at 3 uM after 48 hrs by Annexin V-FITC/propidium iodide staining based flow cytometric analysis (reference value: 1.45%); type: functional; procedure, shortened: as §2
# [20] = test system: HUVEC; test: Cytotoxicity against human HUVEC cells assessed as decrease in cell viability after 48 hrs by MTT assay; type: cell-based
# Procedure, shortened: (§3)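 Normal cells: HUVECs in RPMI1640 with 10% FBS plus 0.1% heparin, GEC-1 in RPMI1640 with 10% FBS. Seeded 8 h, then treated with serial dilutions for 48 h; 0.5% MTT for 4 h, supernatant removed, DMSO added, absorbance read at 570 nm.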
# [21] = Cytotoxicity against human GEC1 cells assessed as decrease in cell viability after 48 hrs by MTT assay; type: cell-based; details: GEC1, 48 h; procedure, shortened: as §3
SMILES,IC50 [1] [nM],other results
O=C(NO)c1ccc(CN2C(=O)CN(Cc3ccc4ccccc4c3)C2=O)cc1,13.1,–
CC(C)(C)c1ccc(CN2CC(=O)N(Cc3ccc(C(=O)NO)cc3)C2=O)cc1,40.7,–
CCCN1CC(=O)N(Cc2ccc(C(=O)NO)cc2)C1=O,53.4,–
O=C(NO)c1ccc(CN2C(=O)CN(Cc3ccc(Cl)cc3)C2=O)cc1,8.3,IC50 [2]: 863 nM; IC50 [3]: 1080 nM; IC50 [4]: 994 nM
O=C(NO)c1ccc(CN2C(=O)CN(CCc3ccccc3)C2=O)cc1,21.7,–
Cc1ccc(CN2CC(=O)N(Cc3ccc(C(=O)NO)cc3)C2=O)cc1,17.6,–
O=C(NO)c1ccc(CN2C(=O)CN(Cc3ccccc3)C2=O)cc1,12.5,–
CN1CC(=O)N(Cc2ccc(C(=O)NO)cc2)C1=O,119,–
COc1ccc(CN2CC(=O)N(Cc3ccc(C(=O)NO)cc3)C2=O)cc1,28.2,–
CC(C)(C)OC(=O)Nc1ccc(-c2cc(NC(=O)CCCCCCC(=O)NO)no2)cc1,–,IC50 [5]: 271 nM; IC50 [6]: 252 nM; IC50 [7]: 0.42 nM; IC50 [8]: 6850 nM
O=C(NO)c1ccc(CN2C(=O)NC(CCc3ccccc3)(c3ccccc3)C2=O)cc1 (racemic),24.7,–
O=C(NO)c1ccc(CN2C(=O)C(Cc3ccccc3)N(Cc3cccc4ccccc34)C2=O)cc1 (racemic),28.8,–
O=C(NO)c1ccc(CN2C(=O)NC(Cc3ccc(Cl)cc3)(c3ccccc3)C2=O)cc1 (racemic),54,–
Cc1ccc(CN2C(=O)N(Cc3ccc(C(=O)NO)cc3)C(=O)C2Cc2ccccc2)cc1 (racemic),37.8,–
O=C(NO)c1ccc(CN2C(=O)C(Cc3ccccc3)N(Cc3ccc(Cl)cc3)C2=O)cc1 (racemic),6,IC50 [2]: 8180 nM; IC50 [3]: 8260 nM; IC50 [4]: 3990 nM; Ratio IC50 [9]: 1360; Ratio IC50 [10]: 1380; Ratio IC50 [11]: 664
CCCN1C(=O)N(Cc2ccc(C(=O)NO)cc2)C(=O)C1Cc1ccccc1 (racemic),56.9,–
O=C(NO)c1ccc(CN2C(=O)C(Cc3ccccc3)N(Cc3ccc4ccccc4c3)C2=O)cc1 (racemic),25.1,–
O=C(NO)c1ccc(CN2C(=O)C(Cc3ccccc3)N(Cc3ccccc3)C2=O)cc1 (racemic),21.3,–

SMILES,IC50 [1] [nM],other results
CC(C)(C)c1ccc(CC2(c3ccccc3)NC(=O)N(Cc3ccc(C(=O)NO)cc3)C2=O)cc1 (racemic),115,–
CCCN1C(=O)N(Cc2ccc(C(=O)NO)cc2)C(=O)C1CC(C)C (racemic),174,–
O=C(NO)c1ccc(CN2C(=O)C(Cc3ccccc3)N(Cc3ccccn3)C2=O)cc1 (racemic),4.8,IC50 [2]: 3420 nM; IC50 [3]: 5080 nM; IC50 [4]: 7830 nM
CCCC1(c2ccccc2)NC(=O)N(Cc2ccc(C(=O)NO)cc2)C1=O (racemic),50.9,–
O=C(NO)c1ccc(CN2C(=O)NC(Cc3ccccc3)(c3ccccc3)C2=O)cc1 (racemic),71.9,–
COc1ccc(CN2C(=O)N(Cc3ccc(C(=O)NO)cc3)C(=O)C2Cc2ccccc2)cc1 (racemic),102,–
COc1ccc(CC2(c3ccccc3)NC(=O)N(Cc3ccc(C(=O)NO)cc3)C2=O)cc1 (racemic),72.4,–
O=C(NO)c1ccc(CN2C(=O)NC(Cc3cccc4ccccc34)(c3ccccc3)C2=O)cc1 (racemic),91.9,–
CC1(c2ccccc2)NC(=O)N(Cc2ccc(C(=O)NO)cc2)C1=O (racemic),74.9,–
CC(C)(C)c1ccc(CN2C(=O)N(Cc3ccc(C(=O)NO)cc3)C(=O)C2Cc2ccccc2)cc1 (racemic),139,–
CC(C)CC1C(=O)N(Cc2ccc(C(=O)NO)cc2)C(=O)N1C (racemic),251,–
O=C(NO)c1ccc(CN2C(=O)NC(Cc3ccc4ccccc4c3)(c3ccccc3)C2=O)cc1 (racemic),74.6,–
O=C(NO)c1ccc(CN2C(=O)C(Cc3ccccc3)N(CCc3ccccc3)C2=O)cc1 (racemic),20.2,–
CN1C(=O)N(Cc2ccc(C(=O)NO)cc2)C(=O)C1Cc1ccccc1 (racemic),108,–
CC(C)CC1C(=O)N(Cc2ccc(C(=O)NO)cc2)C(=O)N1Cc1ccccc1 (racemic),129,–
O=C(NO)c1ccc(CN2C(=O)C(Cc3ccccc3)N(Cc3ccncc3)C2=O)cc1 (racemic),13.9,–
Cc1ccc(CC2(c3ccccc3)NC(=O)N(Cc3ccc(C(=O)NO)cc3)C2=O)cc1 (racemic),82.4,–
CN1CCc2c(c3ccccc3n2Cc2ccc(C(=O)NO)cc2)C1 [TUBASTATIN A],–,IC50 [12]: 8820 nM; IC50 [13]: 8090 nM; IC50 [14]: 14600 nM; IC50 [15]: 4090 nM; IC50 [16]: 15400 nM; viability at 3 µM [17]: 87.6%; Activity [18]: 6.12%; Activity [19]: 6.24%; IC50 [20]: 69200 nM; IC50 [21]: 48600 nM
